MIC and CC50 data for four compounds are collected here from ChEMBL document CHEMBL1817648, “Synthesis and in vitro antibacterial activity of a series of novel gatifloxacin derivatives” (Eur J Med Chem, 2011).

≈ marks a conversion by molar mass, not a printed value. Bounds are passed on as bounds.

The subject of series [1] is Streptococcus pneumoniae. Description: Antibacterial activity against Streptococcus pneumoniae 08-4 after 18 to 24 hrs by NCCLS M100-S11 two fold serial dilution method. In kind it is functional.
The subject of series [2] is Enterococcus faecium. Description: Antibacterial activity against Enterococcus faecium 08-7 after 18 to 24 hrs by NCCLS M100-S11 two fold serial dilution method. It counts as functional.
For series [3], the system named is Klebsiella pneumoniae. Description: Antibacterial activity against Klebsiella pneumoniae 09-22 after 18 to 24 hrs by NCCLS M100-S11 two fold serial dilution method. It counts as functional.
The subject of series [4] is Staphylococcus aureus. Description: Antibacterial activity against methicillin-sensitive Staphylococcus aureus 08-1 after 18 to 24 hrs by NCCLS M100-S11 two fold serial dilution method. In kind it is functional.
Series [5] deals with Escherichia coli. Description: Antibacterial activity against Escherichia coli 08-22 after 18 to 24 hrs by NCCLS M100-S11 two fold serial dilution method. It counts as functional.
Series [6] deals with Enterococcus faecalis. Description: Antibacterial activity against Enterococcus faecalis 08-12 after 18 to 24 hrs by NCCLS M100-S11 two fold serial dilution method. It counts as functional.
In series [7] the test system is Escherichia coli. Description: Antibacterial activity against Escherichia coli ATCC 25922 after 18 to 24 hrs by NCCLS M100-S11 two fold serial dilution method. It counts as functional. The note with it: ATCC25922.
The test system of series [8] is Staphylococcus aureus. Description: Antibacterial activity against Staphylococcus aureus ATCC 25923 after 18 to 24 hrs by NCCLS M100-S11 two fold serial dilution method. The note with it: ATCC25923. In kind it is functional.
Series [9] concerns Enterococcus faecium. Description: Antibacterial activity against Enterococcus faecium 08-2 after 18 to 24 hrs by NCCLS M100-S11 two fold serial dilution method. It counts as functional.
The subject of series [10] is Klebsiella pneumoniae. Description: Antibacterial activity against Klebsiella pneumoniae 09-23 after 18 to 24 hrs by NCCLS M100-S11 two fold serial dilution method. It counts as functional.
Series [11] relates to Escherichia coli. Description: Antibacterial activity against Escherichia coli 08-21 after 18 to 24 hrs by NCCLS M100-S11 two fold serial dilution method. In kind it is functional.
Series [12] deals with Pseudomonas aeruginosa. Description: Antibacterial activity against Pseudomonas aeruginosa 09-33 after 18 to 24 hrs by NCCLS M100-S11 two fold serial dilution method. In kind it is functional.
For series [13], the system named is Pseudomonas aeruginosa. Description: Antibacterial activity against Pseudomonas aeruginosa 09-32 after 18 to 24 hrs by NCCLS M100-S11 two fold serial dilution method. In kind it is functional.
For series [14], the system named is Staphylococcus epidermidis. Description: Antibacterial activity against methicillin-resistant Staphylococcus epidermidis 09-4 after 18 to 24 hrs by NCCLS M100-S11 two fold serial dilution method. It counts as functional. The procedure, abridged:
(§1)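 Two-fold serial dilution in agar medium. MIC read as the lowest concentration giving complete inhibition of bacterial growth after incubation at 35 °C for 18–24 h.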

The nature of series [15]: Cytotoxicity against african green monkey Vero cells after 72 hrs by MTT assay. It counts as cell-based. The note with it: chlorocebus sabaeus. The procedure, abridged: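 Vero cells were kept in Minimum Essential Medium with Earle's salts plus 10% fetal bovine serum at 37 °C under 5% CO₂. Cells were seeded at 1 × 10⁴ per well and allowed to recover 24 h. Medium was then replaced with assay medium containing compound or no drug, and cells were exposed for 72 h. CC₅₀ is the 50% cellular cytotoxic concentration.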
Background: Tetrazolium dyes change colour on reduction, which living cells bring about.

Series [16] relates to Pseudomonas aeruginosa. Description: Antibacterial activity against Pseudomonas aeruginosa ATCC 27853 after 18 to 24 hrs by NCCLS M100-S11 two fold serial dilution method. In kind it is functional.
Series [17] concerns Enterococcus faecalis. Description: Antibacterial activity against Enterococcus faecalis 08-10 after 18 to 24 hrs by NCCLS M100-S11 two fold serial dilution method. In kind it is functional.
Series [18] concerns Staphylococcus epidermidis. Description: Antibacterial activity against methicillin-sensitive Staphylococcus epidermidis 09-3 after 18 to 24 hrs by NCCLS M100-S11 two fold serial dilution method. It counts as functional. The procedure, abridged:
as §1

The test system of series [19] is Staphylococcus aureus. Description: Antibacterial activity against methicillin-resistant Staphylococcus aureus 08-1 after 18 to 24 hrs by NCCLS M100-S11 two fold serial dilution method. It counts as functional. The procedure, abridged:
as §1

In series [20] the test system is Streptococcus pneumoniae. Description: Antibacterial activity against Streptococcus pneumoniae 08-2 after 18 to 24 hrs by NCCLS M100-S11 two fold serial dilution method. It counts as functional.
Series [21] concerns Staphylococcus epidermidis. Description: Antibacterial activity against methicillin-sensitive Staphylococcus epidermidis 09-6 after 18 to 24 hrs by NCCLS M100-S11 two fold serial dilution method. In kind it is functional. The procedure, abridged: as §1
Series [22] has as its system Pseudomonas aeruginosa. Description: Antibacterial activity against Pseudomonas aeruginosa 09-34 after 18 to 24 hrs by NCCLS M100-S11 two fold serial dilution method. It counts as functional.

The MIC is the smallest concentration in the dilution series that meets the test's criterion for growth inhibition. As usually defined, the CC50 is the concentration that lowers cell viability or growth by half. As for `COc1c(N2CCN(CC/C(C)=N/NC(N)=O)C(C)C2)c(F)cc2c(=O)c(C(=O)O)cn(C3CC3)c12` (stereo not drawn), the MIC in [1] worked out at 2 µg/mL (≈ 3.98 µM); in [2] it was 8 µg/mL (≈ 15.9 µM); in series [3] it was 1 µg/mL (≈ 1.99 µM); in series [4] it was 1 µg/mL (≈ 1.99 µM); in series [5] it was 4 µg/mL (≈ 7.96 µM); in series [6], 8 µg/mL (≈ 15.9 µM). For the same compound, the MIC in series [7] turned out to be 2 µg/mL (≈ 3.98 µM); in [8] it was 0.5 µg/mL (≈ 0.995 µM); in series [9] it was 8 µg/mL (≈ 15.9 µM); in series [10], 2 µg/mL (≈ 3.98 µM); in series [11], 8 µg/mL (≈ 15.9 µM); in series [12], 16 µg/mL (≈ 31.8 µM). Besides, the minimum inhibitory concentration (MIC) was determined as 0.25 µg/mL (≈ 0.497 µM) in series [13]; 1 µg/mL (≈ 1.99 µM) in series [14]; 4 µg/mL (≈ 7.96 µM) in [16]; 8 µg/mL (≈ 15.9 µM) in [17]; 0.25 µg/mL (≈ 0.497 µM) in series [18]; 2 µg/mL (≈ 3.98 µM) in [19]. Also, the MIC in series [20] turned out to be 8 µg/mL (≈ 15.9 µM); in [21], 0.25 µg/mL (≈ 0.497 µM); in series [22], 2 µg/mL (≈ 3.98 µM). In [15], this compound displayed a CC50 at 72 h of 31.2 µg/mL (≈ 62.2 µM).

Consider `CO/N=C(\C)CN1CCN(c2c(F)cc3c(=O)c(C(=O)O)cn(C4CC4)c3c2OC)CC1C` (stereo not drawn), for which the MIC was 2 µg/mL (≈ 4.34 µM) in series [1]; over 128 µg/mL in series [2]; over 128 µg/mL in [3]; 0.25 µg/mL (≈ 0.543 µM) in [4]; over 128 µg/mL in series [5]; over 128 µg/mL in series [6]. Further, the MIC in series [7] was 64 µg/mL (≈ 139 µM); in [8], 0.5 µg/mL (≈ 1.09 µM); in series [9] it was over 128 µg/mL; in series [10], over 128 µg/mL; in series [11] it was over 128 µg/mL; in [12] it was over 128 µg/mL. Moreover, the minimum inhibitory concentration (MIC) in series [13] is 64 µg/mL (≈ 139 µM); in series [14], 0.5 µg/mL (≈ 1.09 µM); in [16] it was 32 µg/mL (≈ 69.5 µM); in series [17], over 128 µg/mL; in [18], 0.5 µg/mL (≈ 1.09 µM); in series [19] it was over 128 µg/mL. In addition, the minimum inhibitory concentration (MIC) in series [20] is 64 µg/mL (≈ 139 µM); in [21], 4 µg/mL (≈ 8.69 µM); in series [22], over 128 µg/mL. In addition, half-maximal cytotoxicity in [15] (CC50 at 72 h) was put at 49.6 µg/mL (≈ 108 µM).

Regarding `CO/N=C(\C)CCN1CCN(c2c(F)cc3c(=O)c(C(=O)O)cn(C4CC4)c3c2OC)CC1C` (stereo not drawn), the MIC is over 128 µg/mL in series [1]; over 128 µg/mL in series [2]; over 128 µg/mL in [3]; 2 µg/mL (≈ 4.21 µM) in series [4]; over 128 µg/mL in series [5]; over 128 µg/mL in series [6]. Moreover, the minimum inhibitory concentration (MIC) is 128 µg/mL (≈ 270 µM) in [7]; 0.5 µg/mL (≈ 1.05 µM) in series [8]; over 128 µg/mL in [9]; over 128 µg/mL in [10]; over 128 µg/mL in series [11]; over 128 µg/mL in [12]. For the same compound, the minimal inhibitory concentration (MIC) in [13] was 128 µg/mL (≈ 270 µM); in series [14], 2 µg/mL (≈ 4.21 µM); in series [16] it was 128 µg/mL (≈ 270 µM); in series [17], over 128 µg/mL; in series [18], 0.5 µg/mL (≈ 1.05 µM); in series [19], over 128 µg/mL. Also, the MIC in series [20] is over 128 µg/mL; in [21], 1 µg/mL (≈ 2.11 µM); in [22], over 128 µg/mL. For the same compound, the midpoint of cytotoxicity in series [15], the CC50 at 72 h, lay at 157 µg/mL (≈ 332 µM).

With `COc1c(N2CCN(CCC(C)=O)C(C)C2)c(F)cc2c(=O)c(C(=O)O)cn(C3CC3)c12` (stereo not drawn), the minimum inhibitory concentration (MIC) in series [1] was 0.25 µg/mL (≈ 0.561 µM); in series [2], 4 µg/mL (≈ 8.98 µM); in series [3], 0.5 µg/mL (≈ 1.12 µM); in series [4], 0.25 µg/mL (≈ 0.561 µM); in series [5], 0.5 µg/mL (≈ 1.12 µM); in [6], 4 µg/mL (≈ 8.98 µM). Besides, the minimal inhibitory concentration (MIC) was 0.5 µg/mL (≈ 1.12 µM) in series [7]; 0.06 µg/mL (≈ 0.135 µM) in series [8]; 4 µg/mL (≈ 8.98 µM) in series [9]; 0.5 µg/mL (≈ 1.12 µM) in series [10]; 4 µg/mL (≈ 8.98 µM) in series [11]; 4 µg/mL (≈ 8.98 µM) in series [12]. Moreover, the minimal inhibitory concentration (MIC) in series [13] was 0.25 µg/mL (≈ 0.561 µM); in [14], 0.25 µg/mL (≈ 0.561 µM); in series [16], 1 µg/mL (≈ 2.24 µM); in [17], 4 µg/mL (≈ 8.98 µM); in series [18], 0.25 µg/mL (≈ 0.561 µM); in series [19], 0.5 µg/mL (≈ 1.12 µM). For the same compound, the MIC in [20] was 4 µg/mL (≈ 8.98 µM); in series [21], 0.25 µg/mL (≈ 0.561 µM); in [22] it was 0.5 µg/mL (≈ 1.12 µM). The same compound had a CC50 at 72 h in series [15] of 9.84 µg/mL (≈ 22.1 µM).
